What all share (format): functional
Assay [1] is filed under the species Oryctolagus cuniculus. Description: Tested for rate automaticity measured in beats per minute from unpaced right atria of rabbit heart. In outline:
(§1)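 Isolated rabbit heart tissues, all from one heart, each its own baseline; 2 h equilibration, perfusate changed every 15 min, basal stimulation 2 Hz between measurements. Exposed to 10^-7, 10^-6 and 10^-5 M drug, 15 min each; values reported at 10^-5 M as percent change from baseline. Drug solutions prepared daily in glass-distilled water. Force and rate recorded on polygraph.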

The species entered for assay [2] is Oryctolagus cuniculus. Description: Tested for effective refractory period measured at a pacing rate of 1 Hz in vitro with rabbit heart tissue preparations. In outline:
as §1

The species entered for assay [3] is Oryctolagus cuniculus. Description: Tested for conduction time measured at a pacing rate of 1 Hz in vitro with rabbit heart tissue preparations. Put shortly:
as §1

The species entered for assay [4] is Oryctolagus cuniculus. In words: Tested for conduction time measured at a pacing rate of 3 Hz in vitro with rabbit heart tissue preparations. In outline:
as §1

Assay [5] is filed under the species Oryctolagus cuniculus. Description: Tested for effective refractory period measured at a pacing rate of 3 Hz in vitro with rabbit heart tissue preparations. More on the design: unit: %. Put shortly:
as §1

For assay [6], the species on record is Oryctolagus cuniculus. Description: Tested for force of contraction measured in mg at a pacing rate of 2 Hz in vitro with rabbit heart tissue preparations. Put shortly:
as §1

The values that follow come from ChEMBL document CHEMBL1125736, “N-[(omega-amino-1-hydroxyalkyl)phenyl]methanesulfonamide derivatives with class III antiarrhythmic activity” (1991).

For the compound `CCCCCCCCCCN(CC)CCCC(O)c1ccc(NS(C)(=O)=O)cc1` (stereo not drawn), the Rate in the assay filed under Oryctolagus cuniculus [1] is recorded as -11. Besides, in the assay listed under Oryctolagus cuniculus [2], the ERP1 stood at 11.8. Moreover, in the assay listed under Oryctolagus cuniculus [3], the CT1 came out at 63.2. This compound gave a CT3 in the assay filed under Oryctolagus cuniculus [4] of 74.3. This compound came in with an ERP3 in the assay filed under Oryctolagus cuniculus [5] of 16.1. This compound returned an FOC in the assay listed under Oryctolagus cuniculus [6] of -23.1.

In the assay listed under Oryctolagus cuniculus [1], `CCCCCCCN(CC)CC(O)c1ccc(NS(C)(=O)=O)cc1` (stereo not drawn) had a Rate of -38. For the same compound, the ERP1 in the assay listed under Oryctolagus cuniculus [2] worked out at 22.9. In the assay listed under Oryctolagus cuniculus [3], the CT1 is 10.2. Also, the ERP3 in the assay listed under Oryctolagus cuniculus [5] was determined as 26.2. In the assay listed under Oryctolagus cuniculus [6], the FOC is -7.

For `CCCCCCCN(CC)CCCC(O)c1cccc(NS(C)(=O)=O)c1` (stereo not drawn), the Rate in the assay listed under Oryctolagus cuniculus [1] is recorded as -16. The ERP1 in the assay filed under Oryctolagus cuniculus [2] was found to be 25.2. In addition, in the assay filed under Oryctolagus cuniculus [3], the CT1 came out at 21.3. In the assay listed under Oryctolagus cuniculus [4], this compound displayed a CT3 of 54. Moreover, in the assay filed under Oryctolagus cuniculus [5], the ERP3 is given as 19. In addition, the FOC in the assay filed under Oryctolagus cuniculus [6] was -15.

In the assay listed under Oryctolagus cuniculus [1], `CCCCCCN(CC)CCCC(O)c1ccc(NS(C)(=O)=O)cc1` (stereo not drawn) showed a Rate of -16. The same compound showed an ERP1 in the assay listed under Oryctolagus cuniculus [2] of 12.1. The compound also showed a CT1 in the assay filed under Oryctolagus cuniculus [3] of -6.5. In addition, in the assay filed under Oryctolagus cuniculus [4], the CT3 is given as 0. The compound further had an ERP3 in the assay filed under Oryctolagus cuniculus [5] of 7.8. Besides, the FOC in the assay listed under Oryctolagus cuniculus [6] is reported as -10.9.

In the assay filed under Oryctolagus cuniculus [1], `CS(=O)(=O)Nc1ccc(C(O)CCCN2CCCCCCC2)cc1` (stereo not drawn) had a Rate of -10. Moreover, the ERP1 in the assay listed under Oryctolagus cuniculus [2] is reported as 21.4. Besides, in the assay filed under Oryctolagus cuniculus [3], the CT1 was -4.5. The CT3 in the assay listed under Oryctolagus cuniculus [4] is -4.7. In addition, the ERP3 in the assay listed under Oryctolagus cuniculus [5] was determined as 23.5. The same compound yielded an FOC in the assay listed under Oryctolagus cuniculus [6] of -5.6.

In the assay listed under Oryctolagus cuniculus [1], `CCCCCCCN(CC)CCCC(=O)c1ccc(NS(C)(=O)=O)cc1` gave a Rate of -21. This compound also had an ERP1 in the assay filed under Oryctolagus cuniculus [2] of 6.6. The same compound showed a CT1 in the assay listed under Oryctolagus cuniculus [3] of -2.7. Also, the CT3 in the assay filed under Oryctolagus cuniculus [4] was found to be 0.6. The compound further had an ERP3 in the assay listed under Oryctolagus cuniculus [5] of 9.4. In addition, the FOC in the assay filed under Oryctolagus cuniculus [6] is -6.7.

In turn, `CCCCCCCCN(CC)CCCC(O)c1ccc(NS(C)(=O)=O)cc1` (stereo not drawn) gave a Rate in the assay listed under Oryctolagus cuniculus [1] of -28. For the same compound, in the assay filed under Oryctolagus cuniculus [2], the ERP1 worked out at 5.3. This compound displayed a CT1 in the assay listed under Oryctolagus cuniculus [3] of 17.3. For the same compound, in the assay listed under Oryctolagus cuniculus [4], the CT3 came to 29.8. The same compound displayed an ERP3 in the assay filed under Oryctolagus cuniculus [5] of 4.3. This compound registered an FOC in the assay filed under Oryctolagus cuniculus [6] of 0.7.

In turn, `CCCCCCCN(C)CCCC(O)c1ccc(NS(C)(=O)=O)cc1` (stereo not drawn) showed a Rate in the assay filed under Oryctolagus cuniculus [1] of -34. The ERP1 in the assay filed under Oryctolagus cuniculus [2] came out at 16.5. The CT1 in the assay listed under Oryctolagus cuniculus [3] stood at 13. The compound further gave a CT3 in the assay filed under Oryctolagus cuniculus [4] of 70. The compound further displayed an ERP3 in the assay filed under Oryctolagus cuniculus [5] of 17.2. Moreover, the FOC in the assay filed under Oryctolagus cuniculus [6] is reported as 8.5.

Regarding `CS(=O)(=O)Nc1ccc(C(O)CCCN2CCCCCC2)cc1` (stereo not drawn), in the assay listed under Oryctolagus cuniculus [1], the Rate was -11. Besides, the ERP1 in the assay listed under Oryctolagus cuniculus [2] is on record as 17.1. Moreover, the CT1 in the assay filed under Oryctolagus cuniculus [3] is 1. For the same compound, the CT3 in the assay listed under Oryctolagus cuniculus [4] was determined as 0.2. The compound further showed an ERP3 in the assay filed under Oryctolagus cuniculus [5] of 18.3. In the assay listed under Oryctolagus cuniculus [6], this compound yielded an FOC of 3.4.

In turn, `CCCCCCCN(CC)CCCCc1ccc(NS(C)(=O)=O)cc1` had a Rate in the assay listed under Oryctolagus cuniculus [1] of -27. The ERP1 in the assay filed under Oryctolagus cuniculus [2] is recorded as 28.3. The same compound had a CT1 in the assay filed under Oryctolagus cuniculus [3] of 67.2. Besides, the CT3 in the assay listed under Oryctolagus cuniculus [4] amounted to 140. In the assay listed under Oryctolagus cuniculus [5], this compound gave an ERP3 of 19.2. Further, the FOC in the assay listed under Oryctolagus cuniculus [6] was -24.2.

With `CCCCCCCNCCCC(O)c1ccc(NS(C)(=O)=O)cc1` (stereo not drawn), the Rate in the assay listed under Oryctolagus cuniculus [1] is recorded as -25. Further, the ERP1 in the assay listed under Oryctolagus cuniculus [2] was found to be 0.4. This compound also displayed a CT1 in the assay filed under Oryctolagus cuniculus [3] of -7.4. In the assay listed under Oryctolagus cuniculus [4], this compound had a CT3 of 8.3. The compound further gave an ERP3 in the assay listed under Oryctolagus cuniculus [5] of 6.8. The same compound returned an FOC in the assay filed under Oryctolagus cuniculus [6] of -12.1.

Regarding `CCCCCCCN(CC)CCC(O)c1ccc(NS(C)(=O)=O)cc1` (stereo not drawn), the Rate in the assay filed under Oryctolagus cuniculus [1] is reported as -35. Also, the ERP1 in the assay listed under Oryctolagus cuniculus [2] is reported as 37.5. The same compound gave a CT1 in the assay filed under Oryctolagus cuniculus [3] of 15.7. In addition, the CT3 in the assay filed under Oryctolagus cuniculus [4] was 40.3. Moreover, the ERP3 in the assay listed under Oryctolagus cuniculus [5] was 39.3. In addition, the FOC in the assay listed under Oryctolagus cuniculus [6] is reported as -23.

Turning to `CCCCCN(CC)CCCC(O)c1ccc(NS(C)(=O)=O)cc1` (stereo not drawn), in the assay listed under Oryctolagus cuniculus [1], the Rate is listed as -20. This compound also came in with an ERP1 in the assay listed under Oryctolagus cuniculus [2] of 20.8. For the same compound, the CT1 in the assay filed under Oryctolagus cuniculus [3] is recorded as 8.6. In the assay listed under Oryctolagus cuniculus [4], this compound yielded a CT3 of 11.9. Also, the ERP3 in the assay filed under Oryctolagus cuniculus [5] was 11.6. Also, the FOC in the assay listed under Oryctolagus cuniculus [6] amounted to 17.1.

In the assay listed under Oryctolagus cuniculus [2], `CC1CCN(CCCC(O)c2ccc(NS(C)(=O)=O)cc2)CC1` (stereo not drawn) gave an ERP1 of 4.5. The same compound displayed a CT1 in the assay filed under Oryctolagus cuniculus [3] of -2. Besides, the CT3 in the assay filed under Oryctolagus cuniculus [4] is -6.5. In the assay listed under Oryctolagus cuniculus [5], this compound gave an ERP3 of 10.5. The FOC in the assay listed under Oryctolagus cuniculus [6] is -1.

Turning to `CCCCCCCN(CC)CCCC(O)c1ccc(Cl)cc1.Cl` (stereo not drawn), the Rate in the assay listed under Oryctolagus cuniculus [1] was -12. In the assay filed under Oryctolagus cuniculus [2], this compound had an ERP1 of 10.5. In the assay filed under Oryctolagus cuniculus [3], the CT1 was 4. The same compound gave an ERP3 in the assay filed under Oryctolagus cuniculus [5] of 14. Moreover, the FOC in the assay listed under Oryctolagus cuniculus [6] is recorded as -21.

Take `CCCCCCC[N+](CC)(CC)CCCCc1ccc(Cl)cc1.O=P([O-])(O)O` [CLOFILIUM PHOSPHATE]: the Rate in the assay filed under Oryctolagus cuniculus [1] is on record as -22. Moreover, in the assay filed under Oryctolagus cuniculus [2], the ERP1 is 3. In the assay filed under Oryctolagus cuniculus [3], this compound registered a CT1 of 0. Besides, the CT3 in the assay listed under Oryctolagus cuniculus [4] is recorded as -1.4. In the assay filed under Oryctolagus cuniculus [5], the ERP3 turned out to be 3.4. The same compound returned an FOC in the assay listed under Oryctolagus cuniculus [6] of -10.
